Measurements: ChEMBL document CHEMBL1133092, “Drug delivery systems based on trimethyl lock lactonization: poly(ethylene glycol) prodrugs of amino-containing compounds” (J Med Chem, 2000)

Key:
[1] = Half life in Rat plasma; assay type: ADME
Procedure, shortened: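 Conjugate dissolved in distilled water (20 mg/100 µL), then 900 µL rat plasma added. Aliquots incubated at 37 °C for various times, quenched with methanol-acetonitrile (1:1) and filtered. Remaining conjugate measured by HPLC with UV detection at 254 nm (DNR) or 280 nm (ara-C). Run in duplicate. t1/2 calculated from α phase.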

M109 [2] = experiment: In vivo screening in M109 syngeneic solid mouse tumor model (i.v.); assay type: functional
Procedure, shortened: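 Female balb/c mice (20-25 g) implanted subcutaneously in the left flank with about 1 × 10^6 M109 cells on day 0. Dosed intravenously at 3 mg/kg/dose (DNR content) on days 3 and 6; 6 per group with untreated controls. % T/C of median tumor volumes taken when control median reached ~2000 mm3.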

M109 [3] = experiment: In vivo screening in M109 syngeneic solid mouse tumor model (i.p.); assay type: functional
Procedure, shortened: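 Female balb/c mice (20-25 g) implanted subcutaneously in the left flank with about 1 × 10^6 M109 cells on day 0. Dosed intraperitoneally at 3 mg/kg/dose (DNR content) on days 1 and 4; 6 per group with untreated controls. % T/C of median tumor volumes taken when control median reached ~2000 mm3.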

[4] = Half life in Cell media; assay type: ADME
[5] = Half life in buffer at pH 7.4.; assay type: ADME
Procedure, shortened: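 Conjugate dissolved at 5 mg/mL in 0.1 M pH 7.4 PBS and incubated at 37 °C for various periods. Analysed by HPLC with UV detection at 254 nm (DNR) or 280 nm (ara-C). Run in duplicate.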

P388 = experiment: Growth Inhibition of P388/0 cell lines.; assay type: functional, cell-based; details: Mus musculus
Procedure, shortened: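 P388/0 murine leukemia cells seeded at 2 × 10^3 cells/well, exposed to serial dilutions for 3 days at 37 °C, 5% CO2. Alamar Blue then added and plates read after a further 4 h at 37 °C. IC50 taken from absorbance vs dilution factor plots.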

Row | Structure (SMILES) | half-life [1] [h] | T/C (M109 [2]) [%] | T/C (M109 [3]) [%] | half-life [4] [h] | half-life [5] [h] | IC50 (P388) [nM]
1 | CCC(=O)NC(C)C(=O)Oc1cc(C)cc(C)c1C(C)(C)CC(=O)NC1CC(O[C@H]2C[C@](O)(C(C)=O)Cc3c(O)c4c(c(O)c32)C(=O)c2c(OC)cccc2C4=O)OC(C)C1O (stereo not given in full) | 1.9 | 92.5 | 62.8 | 14 | > 24 | 43
2 | CCC(=O)NCCC(=O)Oc1cc(C)cc(C)c1C(C)(C)CC(=O)NC1CC(O[C@H]2C[C@](O)(C(C)=O)Cc3c(O)c4c(c(O)c32)C(=O)c2c(OC)cccc2C4=O)OC(C)C1O (stereo not given in full) | 0.2 | 63.7 | 101.2 | 80 | > 24 | 203
3 | CCC(=O)NC(C)C(=O)Oc1c(C)ccc(C)c1C(C)(C)CC(=O)NC1CC(O[C@H]2C[C@](O)(C(C)=O)Cc3c(O)c4c(c(O)c32)C(=O)c2c(OC)cccc2C4=O)OC(C)C1O (stereo not given in full) | 21 | 52.5 | 153.6 | 36 | > 24 | 389
4 | CCC(=O)NCCOCCOC(=O)Oc1cc(C)cc(C)c1C(C)(C)CC(=O)NC1CC(O[C@H]2C[C@](O)(C(C)=O)Cc3c(O)c4c(c(O)c32)C(=O)c2c(OC)cccc2C4=O)OC(C)C1O (stereo not given in full) | 1.1 | 118.4 | 57.1 | 38 | > 24 | 142
5 | CCC(=O)NCCC(=O)Oc1c(C)ccc(C)c1C(C)(C)CC(=O)NC1CC(O[C@H]2C[C@](O)(C(C)=O)Cc3c(O)c4c(c(O)c32)C(=O)c2c(OC)cccc2C4=O)OC(C)C1O (stereo not given in full) | 8 | 31.6 | 114.8 | 94 | > 24 | 411
